Sampled rows, rich in hits. Any-hit rate of the full collection: about 2.3%.
CSN inh: inhibitors of CSN-mediated cullin deneddylation, primary screen, biochemical, fluorescence polarization, uHTS; actives 0.38% (n = 360,000); COP9 signalosome complex subunit 5 (Homo sapiens), Q92905; Purified CSN, SCF-Nedd8-OG deneddylation; inhibition, % at 12.5 µM;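 active = pattern-corrected inhibition above about 35%, with an unprinted fluorescence ratio check between 0.5 and 1.5, limit read from the data, passing the limit was not always enough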;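 note: 0% = enzyme with substrate and 100% = substrate without enzyme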
Target sequence (Q92905 whole entry, looked up, one chain of several): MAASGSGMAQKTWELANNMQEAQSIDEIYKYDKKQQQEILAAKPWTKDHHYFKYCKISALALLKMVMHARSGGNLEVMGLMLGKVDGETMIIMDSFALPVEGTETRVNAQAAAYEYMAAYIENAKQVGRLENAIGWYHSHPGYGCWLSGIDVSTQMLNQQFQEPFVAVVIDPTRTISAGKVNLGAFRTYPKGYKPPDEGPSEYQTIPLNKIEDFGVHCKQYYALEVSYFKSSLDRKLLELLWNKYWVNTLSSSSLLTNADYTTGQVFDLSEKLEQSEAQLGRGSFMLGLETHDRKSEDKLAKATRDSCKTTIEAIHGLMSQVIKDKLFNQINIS
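Assay system: purified human Csn5 enzyme expressed in HEK293T cells; Input: 0.24 nM Csn5 enzyme, final concentration; Reagent: 10 nM SCFSkp2-Nedd8OG; Compound dosing: 12.5 µM single point; Times: reaction 90 min, room temperature; Technique: fluorescence polarization readout.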
Rpn11 inh: Rpn11 (PSMD14) deubiquitinase inhibitors, primary screen, biochemical, fluorescence polarization, uHTS; human 26S proteasome, Ub4-pepOG fluorescence polarization; 20S core pre-blocked with epoxomicin; inhibition, % at 20 µM; actives 0.59% (n = 360,000); AID 588493, 2011;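 active = inhibition at 20 µM, scaled to each plate's controls, above about 33%, limit read from the data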
HNF4A DNA FP: change in binding of human HNF4A to DNA, primary screen, biochemical, fluorescence polarization, FITC-DNA; Hepatocyte nuclear factor 4-alpha (Homo sapiens), P41235; 1 h; activity change, % at 10 µM; actives 0.3% (n = 360,000); in the data active = activity change above about 30%, passing the limit was not always enough
TPT1 inh: Candida albicans TPT1 enzyme inhibitors, primary screen, biochemical, fluorescence polarization; actives 0.81% (n = 300,000); inhibition, % at 5 µM; tRNA 2'-phosphotransferase TPT1 (Candida albicans SC5314); recombinant caTPT1, FP RNA substrate dephosphorylation;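 active = inhibition above the mean of all tested compounds plus 3 SD, set per screening campaign, cut at about 24% in these data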;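 note: plate controls were DMSO alone for no effect and ferristatin control at 100 nM for full effect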
Myeloid diff MLP: induction of myeloid progenitor differentiation, primary screen, cell-based, flow cytometry, MLPCN library | ER-HoxA9 myeloid progenitors, lysozyme-GFP differentiation | calls only at 10 µM | actives 1% (n = 360,000) | AID 624256, 2012;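 active = normalized GFP-positive differentiation at or above the plate's own cutoff, the solvent-only control mean plus 3 SD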;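 note: cells exposed to compound for four days before flow analysis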
Myeloid diff CP1: inducers of myeloid progenitor differentiation, confirmation, cell-based, GFP/Mac1 flow cytometry, cherry pick 01; shares compounds with Myeloid diff MLP; ER-HoxA9 myeloid progenitors, GFP/Mac1 double-positive flow; calls only; actives 2% (n = 2,300);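 active = share of green or green-and-red cells above 9 and 9% in run 1 or 4 and 3% in run 2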
GFP autofluor: counter-screen for myeloid differentiation promoters: compound fluorescence. shares compounds with Myeloid diff MLP. fluorescence response, % (concentration not given with the values). actives 7.4% (n = 2,300). AID 651707. ER-HoxA9 myeloid progenitors, no estrogen, GFP autofluorescence flow cytometry; vehicle wells 0%, positive control 100%;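 active = over 5% cells positive for green fluorescent reporter, or over 2% positive for both it and APC stain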;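 note: range taken on the double positive population between DMSO and positive control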
An asterisk follows results filed as active; i = inactive; . = not tested or not shown; + = active, no number.

SMILES	CSN inh	Rpn11 inh	HNF4A DNA FP	TPT1 inh	Myeloid diff MLP	Myeloid diff CP1	GFP autofluor
CCN(CC)c1ccc(/C=N/NC(=O)CN2CCCc3ccccc32)cc1	5	-5	-3	-2	i	.	.
CCCS(=O)(=O)N1CCN(C(=O)c2cccc(OC)c2)CC1	-1	2	0	1	i	.	.
O=C(Nc1ccc2nc(C3CC3)n(Cc3ccc(F)cc3)c(=O)c2c1)c1ccco1	5	-3	5	0	+	i	0
O=C(C1CCC(=O)N(C2CC2)C1)N(CCO)Cc1ccccc1 (stereo not drawn)	0	-7	1	-3	i	.	.
CC(C)C[C@H](NC(=O)OC(C)(C)C)C(=O)N[C@@H](CO)[C@H](O)[C@@H]1C[C@@H]1C(=O)NC1CC1	-5	8	-39	-3	i	.	.
Cc1ccc(S(=O)(=O)/N=C(\N)Nc2nc(C)c3cc(C)c(C)cc3n2)cc1	2	1	2	0	i	i	0
Cc1cc(C=C2C(=O)c3ccccc3C2=O)c(C)n1-c1ccccc1	6	-64	-35	20	i	.	.
CCn1c(=O)c(C(=O)NC(C)c2ccccc2)c(O)c2ccccc21 (stereo not drawn)	2	-14	4	.	+	i	0
Clc1cccc(CNc2ccn3nc(-c4ccc(OCc5ccccc5)cc4)cc3n2)c1	5	15	4	.	+	i	1
c1ccc(Cn2c(CSc3nnnn3-c3ccccc3)nc3ccccc32)cc1	0	0	6	0	i	i	0
C=CCc1cccc(Cl)c1OCCCNC1CCCC1	0	-4	-1	1	i	.	.
Cn1cc(CN(CCCN2CCOCC2)C(=S)Nc2cccc(Cl)c2)c2ccccc21	-9	-5	-2	-6	+	i	0
CCCS(=O)(=O)NC(=O)C1(C)CCN(C(=O)c2cccc(C(F)(F)F)c2)C1 (stereo not drawn)	0	-2	3	.	+	i	0
CC(Oc1cccc(Cl)c1)C(=O)Nc1nc(-c2ccccn2)cs1 (stereo not drawn)	8	22	6	5	+	i	4
C=C1C(=O)OCC2C(C(=O)O)=CC3C(C)C(C)=CC123 (stereo not drawn)	0	0	6	.	i	.	.
Nc1nc2ccc(Cl)cc2cc1C(=O)NCCc1c[nH]c2ccccc12	-8	.	-1	.	i	.	.
C=CC[C@]12C=C(OC)C(=O)C=C1O[C@@H](c1ccc3c(c1)OCO3)[C@H]2C	4	1	-1	-2	i	.	.
CCOc1ccc(NS(=O)(=O)c2ccc(C(=O)N(C)CC(=O)Nc3cccc(OC)c3)cc2)cc1	-4	7	-2	.	i	.	.
COc1ccc(-n2c(SC(C)C(=O)Nc3ncc(Cl)cc3Cl)nc3ccccc32)cc1 (stereo not drawn)	1	-1	0	-1	+	i	0
COCCNc1nc(NCc2cccc(OC)c2)c2sc(-c3ccccc3)cc2n1	-5	-7	0	.	+	i	0
Cc1ccc(/C=C/c2onc(C)c2S(=O)(=O)N2CCC(C(=O)N3CCCCC3)CC2)cc1	3	-2	1	-5	i	i	0
COc1ccc(CN2c3c(Br)cccc3C(=O)CS2(=O)=O)cc1	-1	21	2	.	+	i	0
CCOC(=O)c1sc(N)c(C#N)c1CSc1nc2ccc(C)cc2[nH]1	5	8	5	11	i	.	.

Source: PubChem
